Activity calls are given as the source filed them. No cut-off for these calls is given here.
Key:
Yarrowia lipolytica [1] = experiment: Inhibition of Yarrowia lipolytica DSM 1345 sterol-delta8/delta7-isomerase assessed as change in sterol pattern at 4 ug/ml after 48 hrs by GC-MS analysis
How it was run: (§1)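 Cellular assay in the model yeast Yarrowia lipolytica, with compounds at 4 µg/mL. Both growth and the sterol pattern were monitored as read-outs of fungal sterol-Δ8/Δ7-isomerase inhibition.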

Yarrowia lipolytica [2] = experiment: Growth inhibition of Yarrowia lipolytica DSM 1345 at 4 ug/ml; format: functional; how it was run: as §1
[3] = biological target: 3-beta-hydroxysteroid-Delta(8),Delta(7)-isomerase (Homo sapiens) (UniProt Q15125); experiment: Inhibition of sterol-delta8/delta7-isomerase in human HL60 cells assessed as change in sterol pattern at 1 uM after 24 hrs; format: cell-based
How it was run: (§2)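 HL-60 cells were screened for inhibition of post-squalene cholesterol-biosynthesis enzymes. Sterol pattern was checked at 1 µM test concentration, and cholesta-8,14-dienol accumulation was examined at 50 µM.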

[4] = biological target: 3-beta-hydroxysteroid-Delta(8),Delta(7)-isomerase (Homo sapiens) (UniProt Q15125); experiment: Inhibition of sterol-delta8/delta7-isomerase in human HL60 cells assessed as accumulation of cholesta-8,14-dienol at 50 uM after 24 hrs; format: cell-based; how it was run: as §2
[5] = Displacement of [3H]-(+)-MK-801 from NMDA receptor PCP binding site in pig brain cortex membranes after 120 mins by microbeta scintillation counting method; format: cell membranes, Sus scrofa
[6] = biological target: Sigma non-opioid intracellular receptor 1 (Cavia porcellus, UniProt Q60492); experiment: Displacement of [3H]-(+)-pentazocine from sigma-1 receptor in guinea pig brain membranes after 120 mins by microbeta scintillation counting method; format: cell membranes, Membrane
[7] = biological target: T1, Sigma intracellular receptor 2 (Rattus norvegicus) (UniProt Q5U3Y7); experiment: Displacement of [3H]DTG from sigma-2 receptor in rat liver membranes at 1 uM after 120 mins by microbeta scintillation counting method relative to control; format: cell membranes; details: Membrane
T1 sequence (whole entry): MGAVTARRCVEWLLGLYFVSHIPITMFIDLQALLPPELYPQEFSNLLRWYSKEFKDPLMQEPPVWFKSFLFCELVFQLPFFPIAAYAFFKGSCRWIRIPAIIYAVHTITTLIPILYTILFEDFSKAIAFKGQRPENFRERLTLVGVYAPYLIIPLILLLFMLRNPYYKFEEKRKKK
How it was run: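 Rat liver homogenate was the receptor source, labelled with [³H]-di-o-tolylguanidine. Excess (+)-pentazocine was added to mask σ1 sites.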

[8] = biological target: T2, Sigma intracellular receptor 2 (Rattus norvegicus, UniProt Q5U3Y7); experiment: Displacement of [3H]DTG from sigma-2 receptor in rat liver membranes after 120 mins by microbeta scintillation counting method; format: cell membranes, Membrane
T2 sequence (Q5U3Y7 whole entry): T1 sequence (whole entry)

Sigma non-opioid intracellular receptor 1, sequence (Q60492 whole entry): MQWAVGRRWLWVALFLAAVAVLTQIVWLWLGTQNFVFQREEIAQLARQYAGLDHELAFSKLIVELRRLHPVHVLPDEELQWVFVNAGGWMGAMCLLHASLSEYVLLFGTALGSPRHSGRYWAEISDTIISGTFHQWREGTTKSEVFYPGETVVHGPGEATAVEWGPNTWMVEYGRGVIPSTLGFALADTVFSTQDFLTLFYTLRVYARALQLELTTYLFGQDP
3-beta-hydroxysteroid-Delta(8),Delta(7)-isomerase (Homo sapiens), sequence (Q15125 whole entry): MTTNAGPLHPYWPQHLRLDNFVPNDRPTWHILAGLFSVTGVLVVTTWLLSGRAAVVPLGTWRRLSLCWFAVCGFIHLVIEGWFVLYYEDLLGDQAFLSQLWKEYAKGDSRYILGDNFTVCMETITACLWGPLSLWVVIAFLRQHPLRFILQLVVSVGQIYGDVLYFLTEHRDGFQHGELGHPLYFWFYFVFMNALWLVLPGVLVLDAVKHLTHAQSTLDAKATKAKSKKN

Row | Structure (SMILES) | IC50 [5] | Ki [6] | Ki [8] | also measured
1 | OCCC1Cc2ccccc2C2(CCN(CCCc3ccccc3)CC2)O1 (racemic) | – | – | – | inhibition (Yarrowia lipolytica [1]): inactive; growth inhibition (GI) (Yarrowia lipolytica [2]): inactive; inhibition [3]: inactive; inhibition [4]: Active
2 | COC(=O)CC1Cc2ccccc2C(CCN2CCC(c3ccccc3)CC2)O1 (racemic) | – | – | – | inhibition (Yarrowia lipolytica [1]): inactive; growth inhibition (GI) (Yarrowia lipolytica [2]): inactive; inhibition [3]: inactive; inhibition [4]: Active
3 | CCCCCCCCN1CCC2(CC1)OC(CCO)Cc1ccccc12 (racemic) | – | – | – | inhibition (Yarrowia lipolytica [1]): inactive; growth inhibition (GI) (Yarrowia lipolytica [2]): inactive; inhibition [3]: inactive; inhibition [4]: Active
4 | OCC[C@@H]1Cc2ccccc2C2(CCN(CC3CCCCC3)CC2)O1 | > 10000 nM | – | 614 nM | –
5 | CCCCCCCCN1CCC2(CC1)O[C@H](CCO)Cc1ccccc12 | > 10000 nM | 56 nM | 260 nM | –
6 | OCC[C@@H]1Cc2ccccc2C2(CCN(Cc3ccccc3)CC2)O1 | > 10000 nM | – | – | inhibition [7]: 9%
7 | OCC[C@H]1Cc2ccccc2C2(CCN(CCCc3ccccc3)CC2)O1 | > 10000 nM | – | 1220 nM | –
8 | OCC[C@H]1Cc2ccccc2C2(CCN(Cc3ccccc3)CC2)O1 | > 10000 nM | – | – | inhibition [7]: 21%
9 | FCC[C@H]1OC2(CCN(Cc3ccccc3)CC2)c2ccccc21 | – | 0.57 nM | – | –
10 | FCC[C@@H]1OC2(CCN(Cc3ccccc3)CC2)c2ccccc21 | – | 2.3 nM | – | –
11 | COC(=O)C[C@@H]1Cc2ccccc2[C@H](CCN2CCC(c3ccccc3)CC2)O1 | > 10000 nM | 43 nM | 32 nM | –

The next lines start with results.

Row | IC50 [5] | Ki [6] | Ki [8] | Structure (SMILES) | also measured
12 | > 10000 nM | 860 nM | – | COC(=O)C[C@@H]1Cc2ccccc2[C@H](CCN2CCCCC2)O1 | inhibition [7]: 39%
13 | > 10000 nM | – | 510 nM | OCC[C@H]1Cc2ccccc2C2(CCN(CC3CCCCC3)CC2)O1 | –
14 | > 10000 nM | 556 nM | – | COC(=O)C[C@H]1Cc2ccccc2[C@@H](CCN2CCCCC2)O1 | inhibition [7]: 13%
15 | > 10000 nM | 33 nM | 525 nM | COC(=O)C[C@H]1Cc2ccccc2[C@@H](CCN2CCC(c3ccccc3)CC2)O1 | –
16 | > 10000 nM | 24 nM | 68 nM | CCCCCCCCN1CCC2(CC1)O[C@@H](CCO)Cc1ccccc12 | –
17 | > 10000 nM | – | 519 nM | OCC[C@@H]1Cc2ccccc2C2(CCN(CCCc3ccccc3)CC2)O1 | –

From ChEMBL document CHEMBL4033681, “Lipase-catalyzed kinetic resolution as key step in the synthesis of enantiomerically pure σ ligands with 2-benzopyran structure” (Bioorg Med Chem, 2017)
